From PMC4838375 (Nucleic Acids Research, 2016)

How the values were obtained:
PHDVC5HCHNSD1 [1] = assay: NMR titration; assay type: binding, murine; conditions: for average CSP value <CSP>: 15N HSQC of PHDVC5HCHNSD1 (0.2 mM), up to 12 molar excess of peptide, 295 K, pH 6.3; for interaction strength: fast exchange regime; for interaction strength / affinity: up to 12 molar excess; for affinity: no saturation
Method in brief: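 15N-labelled PHDvC5HCH domain was expressed in E. coli BL21(DE3) in 15NH4Cl minimal medium with 1 mM IPTG at 28°C overnight. Protein at 0.2–0.3 mM, quantified by UV (ε 12490 M⁻¹cm⁻¹), was in 20 mM sodium phosphate pH 6.3, 0.15 M NaCl, 2 mM DTT, 50 μM ZnCl₂. Peptide (>98% pure, 15 mM stock, dry-weight quantified) was added stepwise; 2D 15N-HSQC was acquired per point. CSP = [(ΔδHN² + ΔδN²/25)/2]^½.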

PHDVC5HCHNSD1 [2] = conditions: biotinylated peptides, 21 aminoacids long; cited from earlier work

Compound | amide chemical shifts induced (PHDVC5HCHNSD1 [1]; NMR titration, up to 300 mM of Lysine) | average CSP value <CSP> (PHDVC5HCHNSD1 [1]) [ppm] | interaction strength (PHDVC5HCHNSD1 [1]; NMR titration) | affinity (PHDVC5HCHNSD1 [1]; NMR titration) | binding in vitro (PHDVC5HCHNSD1 [2])
NCCCC[C@H](N)C(=O)O [Lysine] | induced amide chemical shifts in the same region |  |  |  | 
H3_1–21: Synthetic histone H3 peptide |  | ~0.02 | extremely weak interactions | affinities in the high mM range | 
H3K9me3_1–21: Synthetic histone H3 peptide, K9me3 |  | ~0.02 | extremely weak interactions | affinities in the high mM range | binds
H3K4me3_1–21: Synthetic histone H3 peptide, K4me3 |  | ~0.02 | extremely weak interactions | affinities in the high mM range | binds
